High-throughput results from PubChem.
Myeloid diff MLP – myeloid differentiation induction | calls only at 10 µM | 1% of 360,000 active | ER-HoxA9 myeloid progenitors, lysozyme-GFP differentiation, flow cytometry | AID 624256;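 active = normalized GFP-positive differentiation at or above the plate's own cutoff, the solvent-only control mean plus 3 SD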;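 also: cells exposed to compound for four days before flow analysis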
T cell modulator – T cell immune modulators affecting CD8 T cell-vesicle binding; 2C CD8+ T cell-vesicle binding, flow cytometry; stronger effect = lower value; response (vesicle binding), % at 7 µM; 0.068% of 330,000 active;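 active = response, share of CD8 T cells binding vesicles, and their 90th percentile fluorescence all below set limits, cut at about 80% in these data, passing the limit was not always enough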;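 also: values below 100% mean blocked vesicle binding to the CD8+ T cells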
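Assay system – 2C mouse CD8+ T cells · Also added – QL9-loaded Drosophila micro-vesicles · Timing – Cell–vesicle co-incubation 1.5 h at 37 °C, staining 20 min on ice · Signal – flow cytometry of vesicle-bound cells · Measure – percent CD8+ FL2 mean versus row control · Controls – Peptide-free naked vesicles (low) and QL9 vesicles with 0.7% DMSO vehicle (high)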
Casp6 inh – blocks human caspase-6 cleavage activity. P55212. purified caspase-6, Z-VEID-R110 cleavage fluorescence. inhibition, % at 12.5 µM. 0.53% of 350,000 active. AID 686996;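 active = mean inhibition across replicates at least about 35%, with every replicate also reaching that limit, limit read from the data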;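 also: 0% = median of neutral control wells and 100% = no fluorescence left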
Target sequence (P55212 24-179 limits assumed): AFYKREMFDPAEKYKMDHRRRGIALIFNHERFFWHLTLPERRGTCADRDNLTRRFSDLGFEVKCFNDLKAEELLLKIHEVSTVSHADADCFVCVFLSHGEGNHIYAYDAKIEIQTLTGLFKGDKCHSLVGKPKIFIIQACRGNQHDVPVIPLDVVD
Target sequence (P55212 194-293 limits assumed): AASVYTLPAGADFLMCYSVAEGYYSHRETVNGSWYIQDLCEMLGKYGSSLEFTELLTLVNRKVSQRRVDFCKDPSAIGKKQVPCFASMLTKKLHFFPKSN
Vif inh – blocks HIV Vif function. AID 602346. HEK293T cells, Vif self-association by quenched fluorescence, imaging, 24 h. 0.35% of 340,000 active. inhibition, % at 7.49 µM; in the data active = inhibition above about 50%, passing the limit was not always enough
The depositor's hits bear a star; i = inactive; x = no result shown; + = active, no number. Sampled rows, rich in hits. Any-hit rate of the full collection: about 1.4%.

SMILES | Myeloid diff MLP | T cell modulator | Casp6 inh | Vif inh
CNC(=O)C[C@@H]1CC[C@H]2[C@H](COc3ccc(NC(=O)c4ccc(F)cc4)cc3C(=O)N2C)O1 | x | x | 0 | x
CCOC(=O)C1=C(C)N=c2s/c(=C\c3cccn3C)c(=O)n2C1c1cccc(OC)c1OC (configuration not stated) | + | 224 | x | -2
CN1c2ccc(Br)cc2[C@@H]2[C@@H](CCN2C(=O)Nc2ccccc2F)[C@@H]1CO | x | x | 0 | x
Cc1ccccc1NCc1nc2ccccc2n1C | i | 206 | -2 | -4
O=C(CCS(=O)(=O)c1ccc(Br)cc1)NC1CCCCCC1 | i | 542 | 61* | 4
Cn1c(=O)c(C(=O)CN2CCN(S(=O)(=O)c3ccccc3)CC2)c(N)n(Cc2ccccc2)c1=O | i | 216 | x | 2
COc1ccccc1NC(=O)CON=C(N)CC(=O)NC1CCCCC1 | + | 441 | -3 | -3
CCN1CCc2c(sc(NC(=O)c3ccc(S(=O)(=O)N(C)c4ccccc4)cc3)c2C(=O)NC)C1 | + | 245 | x | x
CCCCn1c(N)c(N(CCC(C)C)C(=O)c2cccc(N3C(=O)c4ccccc4C3=O)c2)c(=O)[nH]c1=O | i | 388 | 0 | -8
C[C@@H]1CCCCO[C@H](CN(C)S(=O)(=O)c2ccccc2)[C@H](C)CN([C@@H](C)CO)C(=O)c2cc(NC(=O)Nc3ccc(C(F)(F)F)cc3)ccc2O1 | x | x | 3 | x
CCN(CC(=O)Nc1c(F)cccc1F)C(=O)c1cccc(-n2cccc2)c1 | i | 382 | 32 | 74*
O=C(N/N=C/c1ccc([N+](=O)[O-])o1)C1CC1 | i | 323 | 42* | -3
COc1ccc(C(=O)Nc2cccc([N+](=O)[O-])c2)cc1Br | i | 211 | x | 74*
Cc1ccc(N=C(N)N=C(N)N)cc1 | + | 368 | -1 | -9
CC(NC1=CC(=O)c2cccnc2C1=O)C(O)c1ccccc1 (configuration not stated) | x | x | 100* | 2
COc1ccc(S(=O)(=O)N[C@@H]2CC[C@@H](CC(=O)N3CCc4ccccc4C3)O[C@@H]2CO)cc1 | x | x | 0 | x
Cc1ccc2cccc(NC(=S)NC(=O)c3ccnn3C)c2n1 | + | 323 | x | 3
O=[N+]([O-])c1cc(S(=O)(=O)N2CCCC2)ccc1NN=C1CCCCC1 | i | 233 | -1 | 2
CCOc1ccc(C2C=C(c3ccc(C)cc3)Nc3ncnn32)cc1 (configuration not stated) | x | 30* | x | x
C/C(=N\Nc1ccc([N+](=O)[O-])cc1)c1ccc(O)cc1 | i | 178 | 4 | 4
Cn1c(=O)c2c(-c3ccccc3)n(-c3cccc(O)c3)cc2n(C)c1=O | i | x | 5 | -8
COC(=O)c1c(C)[nH]c(C(=O)/C=C/c2ccccc2)c1C | + | 273 | x | -5
OCCN1CCN(CC(O)COc2ccc(C34CC5CC(CC(C5)C3)C4)cc2)CC1 (configuration not stated) | + | 240 | -36 | -2
COC1=CC2(O)CCCC2=CC1=O (configuration not stated) | + | 346 | x | 25
COc1c2ccoc2nc2c(OC)c(OC[C@@H](O)C(C)(C)O)ccc12 | i | 158 | 5 | 57*
SMILES | Myeloid diff MLP | T cell modulator | Casp6 inh | Vif inh
CN(CC(=O)Nc1ccccc1Br)C(=O)CNC(=O)c1ccc(Oc2ccccc2)cc1 | + | 746 | 6 | -25
CCOc1ccc2nc(N3C(=O)C(O)=C(C(=O)c4ccco4)C3c3ccco3)sc2c1 (configuration not stated) | i | 521 | 36* | -6
O=c1[nH]nc(-c2ccc(NCCO)c([N+](=O)[O-])c2)c2ccccc12 | i | 100 | -1 | 56*
CCN(CC)C(=O)COc1ccc(/C(C)=N/NC(=O)c2ccccc2O)cc1 | i | 378 | 38* | 3
O=C(Nc1cccc(-c2ccccc2)c1)N1CCN(C(=O)Nc2cccc(-c3ccccc3)c2)CC1 | i | 303 | 39* | -12
CC(C(=O)c1ccc(Br)cc1)[n+]1cccc2ccccc21 (configuration not stated) | + | 166 | 3 | 10
COC(=O)C1=CN(c2ccc(F)cc2)C(N)=C(C#N)C1c1ccccc1 (configuration not stated) | i | x | 0 | x
N#C[C@@H]1[C@H](c2ccc(C3=CCCCC3)cc2)[C@@H](CO)N1S(=O)(=O)c1ccccc1 | x | x | 41* | x
CCCC#Cc1cnc2c(c1)C(=O)N([C@@H](C)CO)C[C@@H](C)[C@H](CN(C)Cc1ccccc1)O2 | x | x | -3 | x
COc1ccc(CN(C)C[C@@H]2OCCCC[C@H](C)Oc3ccc(NS(=O)(=O)c4ccc(F)cc4)cc3C(=O)N([C@H](C)CO)C[C@@H]2C)cc1 | x | x | 0 | x
O=c1ccc(-c2ccc(S(=O)(=O)Nc3cccc([N+](=O)[O-])c3)s2)n[nH]1 | i | 404 | 36* | 3
COc1ccc(NC(=O)C2=C(C)NC(=O)NC2c2cccc(OC)c2OC)c(OC)c1 (configuration not stated) | i | 501 | x | 7
CCCc1nc2ccc(NC(C)=O)cc2c(=O)n1Cc1ccc(Cl)cc1 | i | 552 | 0 | -3
O=C(O)COc1ccccc1/C=N/NC(=O)CSc1nnc(SCc2cccc3ccccc23)s1 | i | 354 | 37* | -5
Cc1[nH]c2c(C)cccc2c1CCNC(=O)c1ccc2c(c1[N+](=O)[O-])C(=O)c1ccccc1C2=O | i | 185 | x | 2
CN(C)c1cc[n+](CC(=O)c2ccc(Br)cc2)cc1 | i | 283 | -5 | 0
CC(=O)N1CC2(C1)[C@@H](c1ccccc1)[C@@H](CO)N2CC1CCOCC1 | x | x | 2 | x
C[C@@H]1CC=C[C@H]2[C@H]1C(=O)N(Cc1ccccc1)[C@H]2c1ccc(-c2ccoc2)cc1F | i | 240 | x | 1
C#CCNC(=O)C[C@@H]1C[C@@]2(C(=O)OCC)CCC=C2N(Cc2ccc(Cl)cc2Cl)C1=O | i | x | 76* | x
Cc1ccc(S(=O)(=O)N(C)C[C@@H]2Oc3c(NS(=O)(=O)c4cccs4)cccc3C(=O)N([C@H](C)CO)C[C@H]2C)cc1 | x | x | 3 | x
Cc1noc(C)c1NC(=O)Nc1ccc2c(c1)C(=O)N([C@@H](C)CO)C[C@H](C)[C@H](CN(C)Cc1ccc3c(c1)OCO3)O2 | x | x | 1 | x
CCCC1=[N+](CC(=O)c2ccc(C)cc2)CCn2cccc21 | + | 199 | x | 0
COc1ccc(C2/C(=C(/O)c3ccc(C)cc3)C(=O)C(=O)N2C)cc1 (configuration not stated) | i | 189 | x | 4
COc1cccc(C(=O)NCC(=O)N/N=C/c2cccc(OC(=O)c3ccc([N+](=O)[O-])cc3)c2)c1 | i | 334 | 1 | -1
COc1cc(N)c(C(=O)c2nccc3cc(OC)c(OC)cc23)cc1OC | x | 375 | 11 | 1
SMILES | Myeloid diff MLP | T cell modulator | Casp6 inh | Vif inh
COCCN1Cc2cccc(C(=O)Nc3ccc(S(=O)(=O)N4CCCCC4)cc3)c2C1=O | + | 215 | 1 | 16
CCC(=O)Nc1ccc2c(c1)OC[C@@H](C)N(C(=O)NC(C)C)C[C@@H](C)[C@H](OC)CN(C)C2=O | x | x | -1 | x
O=c1c(Cl)c2oc3ccccc3nc-2c2ccccc12 | + | 584 | x | 10
NC(=N\N=Cc1ccco1)/C(N)=N/N=Cc1ccco1 | i | x | 62* | 4
CCOC(=O)C1CCN(c2nc3cc(OC)ccc3cc2C#N)CC1 | i | 180 | x | -6
COc1ccc(NC(=O)CN2CCC(n3c(C)nc4cc(F)ccc43)CC2)c(OC)c1 | i | 413 | x | x
